Measured values from ChEMBL document CHEMBL1132289, “Novel potent and selective central 5-HT3 receptor ligands provided with different intrinsic efficacy. 2. Molecular basis of the intrinsic efficacy of arylpiperazine derivatives at the central 5-HT3 receptors” (J Med Chem, 1999).

target: T1, 5-hydroxytryptamine receptor 1B (Rattus norvegicus, UniProt P28564); test: Binding affinity against 5-hydroxytryptamine 1B receptor of rat striatum; type: tissue-based; conditions: not given
Outline: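 [3H]5-HT 2.3 nM final, 14 mg tissue/sample, 1.0 mL, in 50 mM Tris HCl pH 7.7 with 10 μM pargyline, 4 mM CaCl2 and 0.1% ascorbic acid. Filtration through GF/B filters, scintillation counting. […] Mean ± SEM of three determinations.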

T1 sequence (P28564 whole entry): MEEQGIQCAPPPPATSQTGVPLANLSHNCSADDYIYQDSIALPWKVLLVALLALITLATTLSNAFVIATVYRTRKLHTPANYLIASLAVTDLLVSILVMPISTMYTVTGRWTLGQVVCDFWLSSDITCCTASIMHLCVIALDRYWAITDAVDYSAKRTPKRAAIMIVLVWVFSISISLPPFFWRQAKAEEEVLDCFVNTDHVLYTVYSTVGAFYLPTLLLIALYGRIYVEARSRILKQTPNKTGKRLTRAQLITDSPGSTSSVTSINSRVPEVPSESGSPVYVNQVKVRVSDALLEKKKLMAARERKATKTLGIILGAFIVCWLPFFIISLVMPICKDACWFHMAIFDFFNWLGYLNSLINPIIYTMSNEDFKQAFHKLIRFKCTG

SMILES | Ki
CN1CCN(c2cc3c4c(cccc4n2)-c2ccccc2-3)CC1 | 0.64 µM
CN1CCN(c2nc3ccccc3c(-c3ccccc3)c2COC(=O)c2ccccc2)CC1 | 7.6 µM

target: T2, 5-hydroxytryptamine receptor 1A (Rattus norvegicus, UniProt P19327); test: Binding affinity against 5-hydroxytryptamine 1A receptor of rat hippocampus tissue.; type: tissue-based; conditions: not given
T2 sequence (P19327 whole entry): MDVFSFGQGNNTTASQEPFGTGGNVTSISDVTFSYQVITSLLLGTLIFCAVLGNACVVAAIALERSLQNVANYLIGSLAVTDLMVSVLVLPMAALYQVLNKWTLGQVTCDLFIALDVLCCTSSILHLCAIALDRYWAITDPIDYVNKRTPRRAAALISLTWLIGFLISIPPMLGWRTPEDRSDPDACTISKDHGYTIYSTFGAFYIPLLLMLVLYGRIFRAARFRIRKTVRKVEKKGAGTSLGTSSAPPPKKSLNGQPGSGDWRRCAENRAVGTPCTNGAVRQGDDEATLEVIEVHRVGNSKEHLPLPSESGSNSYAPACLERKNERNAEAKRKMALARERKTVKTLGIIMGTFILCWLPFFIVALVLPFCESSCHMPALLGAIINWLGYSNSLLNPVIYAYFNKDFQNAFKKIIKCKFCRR
Outline: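 Rat tissue homogenized in ice-cold 50 mM Tris HCl, resuspended in 50 mM Tris HCl pH 7.4. [3H]8-OH-DPAT 0.5 nM final, 4 mg tissue/sample, 0.5 mL incubation. Stopped by vacuum filtration through GF/B filters, scintillation counting. Mean ± SEM of three determinations.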

SMILES | Ki
CN1CCN(c2cc3c4c(cccc4n2)-c2ccccc2-3)CC1 | 24 µM
CN1CCN(c2nc3ccccc3c3c2CCc2sccc2-3)CC1 | 12 µM
CN1CCN(c2nc3ccccc3c(-c3ccccc3)c2COC(=O)c2ccccc2)CC1 | 4.1 µM

target: T1, 5-hydroxytryptamine receptor 1B; test: Binding affinity against 5-hydroxytryptamine 1B receptor of rat striatum.; type: tissue-based; conditions: not given

SMILES | Ki
CN1CCN(c2nc3ccccc3c3c2CCc2sccc2-3)CC1 | 1.5 µM

target: T3, 5-hydroxytryptamine receptor 2C (Rattus norvegicus, UniProt P08909); test: Binding affinity against 5-hydroxytryptamine 2C receptor of rat cortex.; conditions: not given
T3 sequence (P08909 whole entry): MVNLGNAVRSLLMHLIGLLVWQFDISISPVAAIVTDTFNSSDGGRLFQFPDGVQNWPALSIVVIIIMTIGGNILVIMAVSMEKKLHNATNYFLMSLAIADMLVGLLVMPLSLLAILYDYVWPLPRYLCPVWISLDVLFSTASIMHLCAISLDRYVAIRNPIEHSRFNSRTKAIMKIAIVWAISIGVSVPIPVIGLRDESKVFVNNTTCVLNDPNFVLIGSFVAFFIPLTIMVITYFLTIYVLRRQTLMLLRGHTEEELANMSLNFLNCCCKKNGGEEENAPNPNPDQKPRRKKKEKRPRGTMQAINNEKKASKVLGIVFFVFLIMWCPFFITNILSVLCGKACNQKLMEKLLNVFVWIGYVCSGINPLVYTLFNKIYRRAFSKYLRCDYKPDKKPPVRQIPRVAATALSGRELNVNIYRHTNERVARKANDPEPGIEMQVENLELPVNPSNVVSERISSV

SMILES | Ki
CN1CCN(c2nc3ccccc3c3c2CCc2sccc2-3)CC1 | 420 µM

system: NG108-15; test: (§1) Quantitative effect on the [14C]guanidinium accumulation in NG 108-15 cells (mouse neuroblastoma and rat glioma hybrid cells); type: functional, cell-based; conditions: Murinae

SMILES | IC50
CN1CCN(c2nc3ccccc3c3c2CCC2CCCCC32)CC1 (stereo not drawn) | 0.25 µM
CN1CCN(c2nc3ccccc3c3c2CC2CCC3C2)CC1 (stereo not drawn) | 0.008 µM
CN1CCN(c2nc3ccccc3c3c2C(=O)c2ccccc2-3)CC1 | 0.139 µM
CN1CCN(c2nc3ccccc3c3c2CCc2ccccc2-3)CC1 | 0.0046 µM
CN1CCN(c2cc(C34C[C@H]5C[C@@H](C3)C[C@@H](C4)C5)c3ccccc3n2)CC1 | 0.08 µM
CN1CCN(c2nc3ccccc3c3c2CCc2sccc2-3)CC1 | 0.062 µM
CN1CCN(c2nc3ccccc3c(-c3ccccc3)c2COC(=O)c2ccccc2)CC1 | 0.009 µM

system: NG108-15; test: as §1; type: functional, cell-based; conditions: Murinae
Outline: (§2)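 NG 108-15 cells grown 2 days, washed, then exposed 10 min at 37 °C to buffer containing 10 mM guanidinium, [14C]guanidinium, 10 μM substance P, and/or 1 μM 5-HT, with eight drug concentrations. Cells lysed in NaOH, then scintillation counting. EC50 for agonists, IC50 for antagonists. Triplicate per concentration.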

SMILES | EC50
CN1CCN(c2nc3ccccc3c3ccccc23)CC1 | 0.01 µM
CN1CCN(c2cc3c4c(cccc4n2)-c2ccccc2-3)CC1 | 0.012 µM
CN1CCN(c2nc3ccccc3c3c2CCCC3)CC1 | 0.00025 µM
CN1CCN(c2nccc3c2ccc2ccccc23)CC1 | 0.03 µM
CN1CCN(c2nccc3c2CCc2ccccc2-3)CC1 | 0.007 µM

target: T4, Serotonin 3 (5-HT3) receptor (Rattus norvegicus, UniProt P35563+Q9JJ16); test: Inhibition of [3H]granisetron binding to 5-hydroxytryptamine 3 receptor (5-HT 3 receptor) of rat cortex and hippocampus tissue; type: tissue-based; conditions: not given
T4 sequence (P35563 whole entry): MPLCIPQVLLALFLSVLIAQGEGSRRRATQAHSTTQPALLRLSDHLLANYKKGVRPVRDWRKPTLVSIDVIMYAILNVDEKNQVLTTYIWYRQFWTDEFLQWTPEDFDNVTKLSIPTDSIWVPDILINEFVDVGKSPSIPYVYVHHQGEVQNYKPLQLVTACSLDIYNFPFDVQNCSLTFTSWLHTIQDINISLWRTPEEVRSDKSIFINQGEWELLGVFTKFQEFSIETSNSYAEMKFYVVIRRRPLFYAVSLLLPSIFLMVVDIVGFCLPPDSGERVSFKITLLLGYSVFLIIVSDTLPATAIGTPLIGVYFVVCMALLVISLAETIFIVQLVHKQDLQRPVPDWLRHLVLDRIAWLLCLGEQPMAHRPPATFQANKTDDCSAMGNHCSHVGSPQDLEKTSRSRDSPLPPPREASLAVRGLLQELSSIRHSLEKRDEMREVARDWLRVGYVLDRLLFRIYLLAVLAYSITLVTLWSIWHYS
T4 sequence (Q9JJ16 whole entry): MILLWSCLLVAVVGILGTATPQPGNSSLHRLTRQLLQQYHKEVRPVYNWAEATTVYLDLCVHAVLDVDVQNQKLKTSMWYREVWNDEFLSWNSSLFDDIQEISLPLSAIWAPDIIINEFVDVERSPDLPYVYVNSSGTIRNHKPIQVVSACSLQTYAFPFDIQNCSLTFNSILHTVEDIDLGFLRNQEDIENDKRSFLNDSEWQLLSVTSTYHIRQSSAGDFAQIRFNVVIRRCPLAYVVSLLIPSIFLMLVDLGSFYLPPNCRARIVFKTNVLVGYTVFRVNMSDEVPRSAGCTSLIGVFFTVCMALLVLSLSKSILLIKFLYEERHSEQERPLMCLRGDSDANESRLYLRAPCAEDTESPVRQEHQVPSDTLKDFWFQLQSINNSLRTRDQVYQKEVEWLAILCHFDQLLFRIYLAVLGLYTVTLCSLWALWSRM

SMILES | Ki
CN1CCN(c2cc3c4c(cccc4n2)-c2ccccc2-3)CC1 | 0.0018 µM
CN1CCN(c2nc3c(c4c2CCc2ccccc2-4)CCCC3)CC1 | 2.3 µM
CN1CCN(c2nc3ccccc3c3c2C(=O)c2ccccc2-3)CC1 | 0.02 µM
CN1CCN(c2nc3c(c4c2CSc2ccccc2-4)CCCC3)CC1 | 2.7 µM
CN1CCN(c2nc3ccccc3c3c2CCc2ccccc2-3)CC1 | 0.0042 µM
CN1CCN(c2nccc3c2ccc2ccccc23)CC1 | 0.029 µM
CN1CCN(c2nccc3c2CCc2ccccc2-3)CC1 | 0.016 µM
CCOC(=O)c1c(N2CCN(C)CC2)nc2cccc3c2c1-c1ccccc1-3 | 0.0039 µM
CN1CCN(c2cc(C34C[C@H]5C[C@@H](C3)C[C@@H](C4)C5)c3ccccc3n2)CC1 | 0.08 µM
CCCCOC(=O)c1c(N2CCN(C)CC2)nc2cccc3c2c1-c1ccccc1-3 | 0.078 µM
c1ccc2c(c1)ccc1c(N3CCOCC3)nccc12 | 4.9 µM
CN1CCN(c2nc3ccccc3c(-c3ccccc3)c2COC(=O)c2ccccc2)CC1 | 0.0088 µM
CN1CCN(c2ccnc3c2ccc2ccccc23)CC1 | 0.49 µM
CCCN(CCC)C(=O)c1c(N2CCN(C)CC2)nc2cccc3c2c1-c1ccccc1-3 | 0.003 µM

target: T5, Serotonin 3 (5-HT3) receptor (Rattus norvegicus) (UniProt P35563+Q9JJ16); test: Intrinsic efficacy against 5-hydroxytryptamine 3 receptor; A means pure agonist; type: functional; conditions: filed as agonist
Outline: (§3)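 Mouse neuroblastoma × rat glioma NG 108-15 cells grown 2 days in DMEM; washed, then incubated 10 min at 37 °C in guanidinium buffer B (135 mM NaCl, 10 mM guanidinium, pH 7.4) with […] [14C]guanidinium, 10 μM substance P, 1 μM 5-HT where indicated, eight drug concentrations; ice-cold choline wash, NaOH lysis, scintillation counting. Triplicates; EC50 (agonists/partial agonists) or IC50 (antagonists).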

SMILES | Intrinsic efficacy
c1ccc2nc(N3CCNCC3)ccc2c1 | Agonist
CN1CCN(c2nc3ccccc3c3ccccc23)CC1 | Agonist
CN1CCN(c2nccc3c2ccc2ccccc23)CC1 | Agonist
CN1CCN(c2nccc3c2CCc2ccccc2-3)CC1 | Agonist
NCCc1c[nH]c2ccc(O)cc12 [SEROTONIN] | Agonist

target: T6, 5-hydroxytryptamine receptor 2A (Rattus norvegicus, UniProt P14842); test: Binding affinity against 5-hydroxytryptamine 2A receptor of rat pre-frontal cortex.; conditions: not given
Outline: (§4)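 Membranes incubated with [3H]ketanserin 0.5 nM final, 8 mg tissue/sample, 0.5 mL, 50 mM Tris HCl pH 7.7. Filtration through GF/B filters, then scintillation counting. […] Mean ± SEM of three determinations.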

T6 sequence (P14842 whole entry): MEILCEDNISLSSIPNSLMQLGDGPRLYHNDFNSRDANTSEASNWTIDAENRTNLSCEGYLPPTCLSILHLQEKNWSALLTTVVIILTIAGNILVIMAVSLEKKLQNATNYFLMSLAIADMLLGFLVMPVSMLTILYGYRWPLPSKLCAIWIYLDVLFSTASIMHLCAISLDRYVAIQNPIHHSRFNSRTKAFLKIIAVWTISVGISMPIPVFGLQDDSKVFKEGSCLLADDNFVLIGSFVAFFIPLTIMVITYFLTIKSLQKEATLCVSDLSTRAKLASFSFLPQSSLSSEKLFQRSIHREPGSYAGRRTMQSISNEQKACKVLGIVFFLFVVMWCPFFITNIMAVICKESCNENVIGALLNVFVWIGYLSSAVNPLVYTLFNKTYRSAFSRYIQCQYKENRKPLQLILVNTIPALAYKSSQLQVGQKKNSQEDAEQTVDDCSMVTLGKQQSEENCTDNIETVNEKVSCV

SMILES | Ki
CN1CCN(c2nc3ccccc3c3c2CCc2sccc2-3)CC1 | 3.1 µM

target: T5, Serotonin 3 (5-HT3) receptor (Rattus norvegicus); test: Intrinsic efficacy for rat 5-hydroxytryptamine 3 receptor; type: protein-complex assay; conditions: filed as antagonist

SMILES | Intrinsic efficacy
CN1CCN(c2nc3ccccc3c3c2CCC2CCCCC32)CC1 (stereo not drawn) | Antagonist
CN1CCN(c2nc3ccccc3c3c2CC2CCC3C2)CC1 (stereo not drawn) | Antagonist
CN1CCN(c2nc3ccccc3c3c2C(=O)c2ccccc2-3)CC1 | Antagonist
CN1CCN(c2nc3ccccc3c3c2CCc2ccccc2-3)CC1 | Antagonist
CN1CCN(c2cc(C34C[C@H]5C[C@@H](C3)C[C@@H](C4)C5)c3ccccc3n2)CC1 | Antagonist
CN1CCN(c2nc3ccccc3c3c2CCc2sccc2-3)CC1 | Antagonist
CN1C2CCCC1CC(NC(=O)c1nn(C)c3ccccc13)C2 (stereo not drawn) | Antagonist
CN1CCN(c2nc3ccccc3c(-c3ccccc3)c2COC(=O)c2ccccc2)CC1 | Antagonist

target: Sodium-dependent serotonin transporter (Rattus norvegicus, UniProt P31652); test: Binding affinity towards Serotonin transporter was determined in rat forebrain membrane; type: cell membranes; conditions: not given
Outline: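 Membranes stored at -80 °C. [3H]paroxetine 0.1 nM final, 2 mg tissue/sample, 2.0 mL, in 50 mM Tris HCl pH 7.4 with 120 mM NaCl and 5 mM KCl. Filters presoaked in 0.5% poly(ethylenimine). Mean ± SEM of three determinations.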

Sodium-dependent serotonin transporter, sequence (P31652 whole entry): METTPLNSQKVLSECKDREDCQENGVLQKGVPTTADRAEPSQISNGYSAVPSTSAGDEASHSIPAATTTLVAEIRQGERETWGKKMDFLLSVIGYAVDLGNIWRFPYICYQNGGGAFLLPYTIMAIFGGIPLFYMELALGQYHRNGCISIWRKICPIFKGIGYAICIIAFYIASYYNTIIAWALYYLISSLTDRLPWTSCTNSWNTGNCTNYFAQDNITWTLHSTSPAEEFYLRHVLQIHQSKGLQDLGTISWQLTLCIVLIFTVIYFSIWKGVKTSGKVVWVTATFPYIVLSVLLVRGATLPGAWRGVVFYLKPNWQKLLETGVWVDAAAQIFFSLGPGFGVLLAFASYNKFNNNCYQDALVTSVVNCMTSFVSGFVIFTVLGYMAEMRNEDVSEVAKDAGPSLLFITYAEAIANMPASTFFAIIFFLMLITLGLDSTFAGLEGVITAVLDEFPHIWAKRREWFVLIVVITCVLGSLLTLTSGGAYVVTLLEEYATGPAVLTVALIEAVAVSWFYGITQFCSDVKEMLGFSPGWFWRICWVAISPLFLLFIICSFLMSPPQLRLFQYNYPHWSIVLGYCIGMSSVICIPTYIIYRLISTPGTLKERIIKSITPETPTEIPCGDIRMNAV

SMILES | Ki
CN1CCN(c2cc3c4c(cccc4n2)-c2ccccc2-3)CC1 | 1.6 µM
CN1CCN(c2nc3ccccc3c3c2CCc2sccc2-3)CC1 | 4.6 µM
CN1CCN(c2nc3ccccc3c(-c3ccccc3)c2COC(=O)c2ccccc2)CC1 | 1.1 µM

target: T6, 5-hydroxytryptamine receptor 2A; test: Binding affinity against 5-hydroxytryptamine 2A receptor of rat pre-frontal cortex; type: tissue-based; conditions: not given; outline: as §4

SMILES | Ki
CN1CCN(c2cc3c4c(cccc4n2)-c2ccccc2-3)CC1 | 13 µM
CN1CCN(c2nc3ccccc3c(-c3ccccc3)c2COC(=O)c2ccccc2)CC1 | > 10 µM

system: NG108-15; test: Quantitative effect on the [14C]guanidinium accumulation in NG 108-15 cells.; type: functional, cell-based; conditions: Murinae; outline: as §3

SMILES | EC50
NCCc1c[nH]c2ccc(O)cc12 [SEROTONIN] | 0.298 µM

target: T3, 5-hydroxytryptamine receptor 2C; test: Binding affinity against 5-hydroxytryptamine 2C receptor of rat cortex; type: tissue-based; conditions: not given

SMILES | Ki
CN1CCN(c2cc3c4c(cccc4n2)-c2ccccc2-3)CC1 | > 10 µM
CN1CCN(c2nc3ccccc3c(-c3ccccc3)c2COC(=O)c2ccccc2)CC1 | 0.031 µM

target: T5, Serotonin 3 (5-HT3) receptor (Rattus norvegicus); test: Intrinsic efficacy against 5-hydroxytryptamine 3 receptor; PA means partial agonist; type: functional; conditions: filed as partial agonist; outline: as §2

SMILES | Intrinsic efficacy
CN1CCN(c2cc3c4c(cccc4n2)-c2ccccc2-3)CC1 | Partial agonist
CN1CCN(c2nc3ccccc3c3c2CCCC3)CC1 | Partial agonist
CCCN(CCC)C(=O)c1c(N2CCN(C)CC2)nc2cccc3c2c1-c1ccccc1-3 | Partial agonist

target: T4, Serotonin 3 (5-HT3) receptor; test: Inhibition of [3H]granisetron binding to 5-hydroxytryptamine 3 receptor of rat cortical membrane; conditions: not given

SMILES | Ki
CN1CCN(c2nc3ccccc3c3c2CCC2CCCCC32)CC1 (stereo not drawn) | 0.029 µM
CN1CCN(c2nc3ccccc3c3c2ccc2ccccc23)CC1 | 0.046 µM
CN1CCN(c2nc3ccccc3c3c2CCc2sccc2-3)CC1 | 0.0057 µM
c1ccc2c(c1)CCc1c(N3CCOCC3)nc3ccccc3c1-2 | > 5.3 µM
CN1CCN(c2nc3ccccc3c3c2CSc2ccccc2-3)CC1 | 0.019 µM
